Test results taken from ChEMBL document CHEMBL3352597, “Heck products of parthenolide and melampomagnolide-B as anticancer modulators that modify cell cycle progression” (Eur J Med Chem, 2014).
The source made the active and inactive calls. The calls are words filed in the database; no cut-off is given here.

System: Oocyte
Assay: Induction of immature stage VI Xenopus oocyte maturation assessed as stimulation of progesterone-mediated maturation measured as germinal vesicle (nuclear) breakdown at 100 uM after overnight incubation
Type: functional, cell-based
Summary of the method: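 Oocytes (20 per well) pre-treated overnight with compound (100 μM final, DMSO) or DMSO vehicle, then stimulated with 2 μg/ml progesterone. GVBD (animal-pole white spot) scored at the time 50% of DMSO controls reach GVBD. Rate relative to control: 1.0 means no difference, above 1.0 acceleration, below 1.0 delay, 0.0 no maturation. Differences over 20% followed up.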

C[C@@]12CC/C=C(/CO)CC[C@@H]3/C(=C\c4cccc(C(F)(F)F)c4)C(=O)O[C@@H]3[C@@H]1O2
Activity: Active
